From PubChem
Most compounds without a hit are left out; they make up all but 5.4% or so of the library.
Cav3 T inh: inhibitors of human Cav3.2 T-type calcium channel; O95180; Cav3.2-expressing cells, Fluo-4 calcium fluorescence FDSS; hits give low values; B-score at 10 µM; hit rate 4% among 100,000; AID 449739;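 active = single-dose well whose peak fluorescence ratio is a statistical outlier from its plate by either plate-standardised score or position-corrected B-score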
Rev-RRE block: disrupts HIV-1 Rev binding to RRE RNA. P05866. Rev peptide-RRE RNA binding, FRET. inhibition, % at 8 µM. hit rate 0.79% among 97,000. AID 704;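 active = inhibition above the screen-wide mean plus 3 SD, cut at about 35% in these data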
Target sequence (P05866 whole entry, looked up): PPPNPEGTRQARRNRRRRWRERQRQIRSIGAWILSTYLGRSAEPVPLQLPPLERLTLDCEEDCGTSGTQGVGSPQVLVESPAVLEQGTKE
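Test system – labelled RRE RNA duplex and labelled Rev peptide · Reagent – labelled Rev peptide · Doses – one concentration, 8 µM nominal · Incubation – 5 + 15 min at 25 °C · Signal – FRET fluorescence readout · Read-out basis – % inhibition of FRET ratio versus controls · Control set – DMSO wells as 0% and neomycin B wells as 100% inhibition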
EphB4 antag: antagonists of human EphB4-ephrin-B2 interaction; P54760; EphB4 LBD / TNYL-RAW-Alexa532 peptide, fluorescence polarization; inhibition, % at 7 µM; hit rate 0.15% among 97,000; AID 720;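 active = inhibition above the screen-wide mean inhibition plus 3 SD, cut at about 15% in these data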
hDAT+cocaine: modulates human dopamine transporter uptake under cocaine; hit rate 1.3% among 110,000; Q01959; B-score at 10 µM; LLC-PK1 hDAT cells, [14C]-dopamine uptake with cocaine IC80; actives deviate in either direction; AID 449768;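 active = Z score or B-score, a plate-position-corrected score, falls beyond the plate's 99.7% confidence bounds, in either direction; inactive = both scores lie inside the 99.7% bounds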
Each line names hits and unclear results; the compound was inactive in the other large screens; [ ] = another dose, or the depositor's remark.

CCn1c(SCC(=O)c2ccc3c(c2)Cc2ccccc2-3)nnc1-c1ccc(N)cc1	hDAT+cocaine 1.71
Cc1csc(NC(=O)CSc2nnc(-c3ccccn3)n2-c2ccc(C)c(C)c2)n1	hDAT+cocaine 2.7
CC(C)CN(CC(C)C)C(=O)CC(=O)NC(=O)c1ccc(Cl)cc1	none
CC(C)N(C(=O)c1ccccc1-c1ccccc1)C(C)C	Cav3 T inh -4.62
Cc1ccc(SCCNS(=O)(=O)c2ccc(F)cc2)cc1	Cav3 T inh -8.68
O=C(Nc1nn[nH]n1)C12CC3CC(CC(C3)C1)C2	none
COc1ccc(NS(=O)(=O)c2cc(C)ccc2NC(=O)c2cc(C)oc2C)cc1	Cav3 T inh -6.91
NC(=O)CSc1nc2ccccc2n1Cc1ccccc1F	none
COc1ccc([N+](=O)[O-])cc1NC(=S)NC(NC(=O)C(c1ccccc1)c1ccccc1)C(Cl)(Cl)Cl (stereo unspecified)	none
Cc1cc(NC(=O)CSc2nnc(-c3ccc(Br)o3)n2Cc2ccccc2)no1	Cav3 T inh -5.01
CCOC(=O)CSc1n[nH]c(NC(=O)c2cccc(C(F)(F)F)c2)n1	none
N#CC1(C#N)CC(C=O)=C(N)C1(C#N)CC(=O)c1ccc(F)cc1 (stereo unspecified)	Rev-RRE block 84[fluorescence artefact?], hDAT+cocaine -2.2
CCOC(=O)Cn1c(-c2ccccc2)nc2ccccc2c1=O	none
CCOc1ccccc1-c1ccc(C(=O)NCc2ccccc2)o1	none (no result: Rev-RRE block, EphB4 antag)
Cc1ccccc1NC(=O)CSc1nnc(-c2ccoc2C)n1CCc1ccccc1	none
O=c1c2cnn(-c3ccccc3)c2nnn1Cc1ccccn1	hDAT+cocaine 2.66
Clc1ccc(CSc2cc3c(nn2)-c2ccccc2CC3)cc1Cl	Cav3 T inh -5.3
COc1ccc(F)cc1S(=O)(=O)NC1CCCC1	none
CCCCCCCCCCCC1=C(O)C(=O)C=C(O)C1=O	none (no result: Rev-RRE block, EphB4 antag)
COc1ccc(NS(=O)(=O)c2cc([N+](=O)[O-])ccc2N/N=C\c2c(C)[nH]c3ccccc23)cc1	Rev-RRE block 44.2
CCC1CCC2(CC1)NNC(=S)NN2	none
N=c1c2c(n(Cc3ccc(F)cc3)c3c1CCC3)CCC2	hDAT+cocaine -5.18
COC(=O)c1ccc(N2CCN(CC(=O)c3ccc(-c4ccccc4)cc3)CC2)c([N+](=O)[O-])c1	none (no result: Cav3 T inh, hDAT+cocaine)
COC(=O)NCCOC(=O)N(O)c1ccc(Br)cc1	none
O=C(Nc1cccnc1)C1(c2ccc(Cl)cc2)CCCC1	none
O=C(O)c1ccc(CSc2nnc(COc3ccc(Cl)cc3Cl)o2)cc1	Cav3 T inh -9.2 (no result: Rev-RRE block, EphB4 antag)
N#CCCn1nc(-c2ccccc2)cc1-n1c(C(F)(F)F)nc2ccccc21	Cav3 T inh -3.4
Fc1c(F)c(C(F)(F)F)c(F)c(F)c1N/N=C\c1cccs1	none
Cc1ccc2nc(/C(C#N)=C\c3cc(C)n(-c4cccc([N+](=O)[O-])c4)c3C)[nH]c2c1	Cav3 T inh -6.11
N#C/C(=C\c1cn(CCOc2ccccc2)c2ccccc12)C(=O)NCC1CCCO1 (stereo unspecified)	Cav3 T inh -4.4
O=C1COc2ccc(C(=O)c3ccccc3)cc2CN1	hDAT+cocaine 3.41
CCCCc1ccc(C2C(C#N)=C(N)SC(N)=C2C#N)s1	Rev-RRE block 66.0
CCOc1ccc(CCNS(=O)(=O)c2cccc3nsnc23)cc1OCC	none (no result: Cav3 T inh)
O=C(CSc1n[nH]c(=O)n1C1CC1)Nc1cc(Cl)ccc1Oc1ccccc1	Cav3 T inh -6.03
COCCCNC(=O)C(C#N)c1nc2ccccc2nc1N1CCCC1 (stereo unspecified)	Cav3 T inh -5.6
CCCNS(=O)(=O)c1cccc(C(=O)NC2CCCc3ccccc32)c1 (stereo unspecified)	none
Cc1oc(CC(C)C)c(CN)c1C(=O)O	none
COc1ccc(C(c2nnnn2Cc2ccc(F)cc2)N2CCN(c3ccccc3)CC2)cc1 (stereo unspecified)	Cav3 T inh -5.78
Cc1ccc(C2C(C#N)=C(N)Oc3n[nH]c(-c4cccs4)c32)cc1 (stereo unspecified)	none
O=C(NC(NC(=S)Nc1ccc(Cl)c(Cl)c1)C(Cl)(Cl)Cl)c1ccco1 (stereo unspecified)	hDAT+cocaine -3.83
Cc1cccc(C)c1N1CCN(c2ccc3nnc(C(F)(F)F)n3n2)CC1	none
Cc1ccccc1N(CC(=O)N/N=C/c1ccc(Cl)cc1)C(=O)c1ccccc1	Cav3 T inh -5.25
O=C(O)c1ccccc1-c1ccc(/C=c2\sc3nc4cc(Br)cnc4n3c2=O)o1	Rev-RRE block 99.1[fluorescence artefact?] (no result: Cav3 T inh)
CN1C(=O)c2cccc(NC(=O)CCc3ccccc3)c2C1=O	none
CCC(C)NC(=O)CSc1ncccc1C(=O)O (stereo unspecified)	none
O=C(NCCc1ccccc1)c1ccc2c(c1)S(=O)(=O)c1ccccc1C2=O	none (no result: Rev-RRE block, EphB4 antag)
O=C(CCCCCN1C(=O)CCC1=O)Nc1ccc(Cl)c(C(F)(F)F)c1	none
O=C1CCCc2c1[nH]c1ccccc21	EphB4 antag 16.5
CC1CCc2cc(F)ccc2N1C(=O)CSc1nnc2c(n1)[nH]c1ccc(F)cc12 (stereo unspecified)	none
CCOC(=O)/C=C1\NC(=O)C(C)S1 (stereo unspecified)	none
CN(C)S(=O)(=O)c1cc([N+](=O)[O-])ccc1N1CCCCCC1	none
Cc1ccc(/C=c2\sc3nc(-c4ccccc4Br)nn3c2=O)o1	none (no result: Cav3 T inh, hDAT+cocaine)
C/C(Cl)=C\Cn1c(N2CCCC2)nc2c1c(=O)[nH]c(=O)n2C	Cav3 T inh 3.5
O=C1COc2ccc3ccccc3c2CN1	none
COc1ccc(OC)c(NC(=O)CSc2nnc(Cc3cccn3C)n2-c2ccc(F)cc2)c1	none
Cc1cc2oc(=O)cc(CN3CCC(C)CC3)c2cc1Cl	Cav3 T inh -9.86
O=c1ccn(Cc2ccccc2)c(=O)n1Cc1ccccc1	hDAT+cocaine 2.79
Cc1ccc(-n2c(C)cc(/C=c3/sc4nc5ccccc5n4c3=O)c2C)cc1	none
O=C(c1cccc(Cl)c1)N1CCC(=O)N(C(COCc2ccccc2)Cc2ccccc2)CC1 (stereo unspecified)	none (no result: Rev-RRE block, EphB4 antag)
COc1ccc(C2C=C(c3ccccc3)Nc3ncnn32)cc1 (stereo unspecified)	Rev-RRE block 44.9
CCOC(=O)c1c(C)[nH]c(C(=O)OCC(=O)Nc2cc(C)c(Cl)cc2OC)c1C	none
O=C1c2ccccc2C(=O)N1CCCCN(C(=O)c1ccco1)c1ccc(Cl)cc1	Cav3 T inh -8.5
OC1(c2cccc(C(F)(F)F)c2)CCN(Cc2nnnn2CCc2ccccc2)CC1	Cav3 T inh -5.6
CC(C)CC(/C(O)=C(\C#N)c1nc2ccccc2[nH]1)N1C(=O)c2ccccc2C1=O (stereo unspecified)	Cav3 T inh -6.6
CN(C)c1ccc(C(c2nnnn2CCOC(=O)Nc2ccc(Cl)cc2)N2CCOCC2)cc1 (stereo unspecified)	Cav3 T inh -4.1
NC(=O)c1ncc(C(F)(F)F)cc1Oc1ccc(C(F)(F)F)cc1	none
